Values after ≈ are worked out from the molar mass of the structure shown.
Key:
Format in all cases: functional
[1] = system: Parabacteroides distasonis; test: Antimicrobial activity against Bacteroides distasonis by agar dilution method
Method in brief: (§1)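 CLSI agar dilution on enriched brucella agar (5% lysed defibrinated sheep blood, 1 μg/ml vitamin K1), with drug plates made on the test day. Log-phase cells were adjusted to 0.5 McFarland, and about 10^5 CFU/spot was delivered by Steers replicator. Plates were incubated anaerobically at 37°C for 48 h. MIC was the lowest concentration giving a marked growth change versus the control plate. Controls were B. fragilis ATCC 25285 and B. thetaiotaomicron ATCC 29741.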

Bacteroides caccae [2] = test: Antimicrobial activity against Bacteroides caccae assessed as resistant isolates by agar dilution method
Method in brief: (§2)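 CLSI agar dilution on enriched brucella agar (5% lysed defibrinated sheep blood, 1 μg/ml vitamin K1), plates made on test day. Log-phase inocula adjusted to 0.5 McFarland; about 10^5 CFU/spot by Steers replicator. Incubated anaerobically at 37°C for 48 h. MIC was the lowest concentration giving a marked change in growth versus the drug-free control plate. Resistance rates used CLSI anaerobe breakpoints. Controls were B. fragilis ATCC 25285 and B. thetaiotaomicron ATCC 29741.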

Bacteroides caccae [3] = test: Antimicrobial activity against Bacteroides caccae by agar dilution method; method in brief: as §1
[4] = system: Parabacteroides distasonis; test: Antimicrobial activity against Bacteroides distasonis assessed as resistant isolates by agar dilution method; method in brief: as §2
Bacteroides fragilis [5] = test: Antimicrobial activity against Bacteroides fragilis by agar dilution method; method in brief: as §1
Bacteroides fragilis [6] = test: Antimicrobial activity against Bacteroides fragilis assessed as resistant isolates by agar dilution method; method in brief: as §2
Bacteroides ovatus [7] = test: Antimicrobial activity against Bacteroides ovatus by agar dilution method; method in brief: as §1
Bacteroides ovatus [8] = test: Antimicrobial activity against Bacteroides ovatus assessed as resistant isolates by agar dilution method; method in brief: as §2
[9] = system: Bacteroides thetaiotaomicron; test: Antimicrobial activity against Bacteroides thetaiotaomicron by agar dilution method; method in brief: as §1
[10] = system: Bacteroides thetaiotaomicron; test: Antimicrobial activity against Bacteroides thetaiotaomicron assessed as resistant isolates by agar dilution method; method in brief: as §2
Bacteroides uniformis [11] = test: Antimicrobial activity against Bacteroides uniformis by agar dilution method; method in brief: as §1
Bacteroides uniformis [12] = test: Antimicrobial activity against Bacteroides uniformis assessed as resistant isolates by agar dilution method; method in brief: as §2
Phocaeicola vulgatus [13] = test: Antimicrobial activity against Bacteroides vulgatus by agar dilution method; method in brief: as §1
Phocaeicola vulgatus [14] = test: Antimicrobial activity against Bacteroides vulgatus assessed as resistant isolates by agar dilution method; method in brief: as §2
Bacteroides eggerthii [15] = test: Antimicrobial activity against Bacteroides eggerthii by agar dilution method; method in brief: as §1
Bacteroides eggerthii [16] = test: Antimicrobial activity against Bacteroides eggerthii assessed as resistant isolates by agar dilution method; method in brief: as §2
Parabacteroides merdae [17] = test: Antimicrobial activity against Bacteroides merdae by agar dilution method; method in brief: as §1
Parabacteroides merdae [18] = test: Antimicrobial activity against Bacteroides merdae assessed as resistant isolates by agar dilution method; method in brief: as §2
Bacteroides nordii [19] = test: Antimicrobial activity against Bacteroides nordii by agar dilution method; method in brief: as §1
Bacteroides nordii [20] = test: Antimicrobial activity against Bacteroides nordii assessed as resistant isolates by agar dilution method; method in brief: as §2
Clostridioides difficile = test: Antimicrobial activity against Clostridium difficile by agar dilution method
Clostridium perfringens = test: Antimicrobial activity against Clostridium perfringens by agar dilution method
[Clostridium] innocuum [21] = Antimicrobial activity against Clostridium innocuum by agar dilution method
[Clostridium] innocuum [22] = Antimicrobial activity against Clostridium innocuum assessed as resistant isolates by agar dilution method; conditions: pooled result: one value given for 4 cell lines, strains, targets or settings
[23] = system: Clostridium paraputrificum; test: Antimicrobial activity against Clostridium paraputrificum by agar dilution method
Clostridium subterminale = test: Antimicrobial activity against Clostridium subterminale by agar dilution method
Clostridium tertium = test: Antimicrobial activity against Clostridium tertium by agar dilution method
Finegoldia magna [24] = test: Antimicrobial activity against Finegoldia magna by agar dilution method
Method in brief: (§3)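 Gram-positive anaerobes were tested by CLSI agar dilution on brucella agar enriched with 5% lysed defibrinated sheep blood and 1 μg/ml vitamin K1. Inoculum was log-phase growth at 0.5 McFarland, about 10^5 CFU/spot by replicator. Incubation was anaerobic, 37°C, 48 h. MIC was the lowest concentration with a marked growth change versus the drug-free plate. Eubacterium lentum ATCC 43055 was the control, and tests were repeated if it fell outside the CLSI range.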

Finegoldia magna [25] = test: Antimicrobial activity against Finegoldia magna assessed as resistant isolates by agar dilution method
Method in brief: (§4)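 Agar dilution following CLSI on brucella agar with 5% lysed defibrinated sheep blood and 1 μg/ml vitamin K1, plates made on test day. Log-phase cells at 0.5 McFarland, about 10^5 CFU/spot by Steers replicator, 48 h anaerobic at 37°C. MIC read as the lowest concentration causing a marked growth change versus control. Resistance counted by CLSI anaerobe breakpoints. Eubacterium lentum ATCC 43055 served as control.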

[26] = system: Peptoniphilus asaccharolyticus; test: Antimicrobial activity against Peptoniphilus asaccharolyticus by agar dilution method; method in brief: as §3
[27] = system: Peptoniphilus asaccharolyticus; test: Antimicrobial activity against Peptoniphilus asaccharolyticus assessed as resistant isolates by agar dilution method; conditions: pooled result: one value given for 4 cell lines, strains, targets or settings; method in brief: as §4
Parvimonas micra = test: Antimicrobial activity against Micromonas micros by agar dilution method; method in brief: as §3
Anaerococcus prevotii = test: Antimicrobial activity against Anaerococcus prevotii by agar dilution method; method in brief: as §3
Peptostreptococcus sp. = test: Antimicrobial activity against Peptostreptococcus sp. by agar dilution method
Method in brief: (§5)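 Log-phase isolates were adjusted to 0.5 McFarland, and about 10^5 CFU/spot was delivered by Steers replicator. Plates were incubated anaerobically at 37°C for 48 h. MIC was the lowest concentration giving a marked growth change versus the control plate. Eubacterium lentum ATCC 43055 was the QC strain, with repeats when out of range.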

Cutibacterium acnes [28] = test: Antimicrobial activity against Propionibacterium acnes by agar dilution method; method in brief: as §5
Cutibacterium acnes [29] = test: Antimicrobial activity against Propionibacterium acnes assessed as resistant isolates by agar dilution method; method in brief: as §4
Propionibacterium [30] = test: Antimicrobial activity against Propionibacterium sp. by agar dilution method; method in brief: as §5
Propionibacterium [31] = test: Antimicrobial activity against Propionibacterium sp. assessed as resistant isolates by agar dilution method; method in brief: as §4

C[C@@H](O)[C@H]1C(=O)N2C(C(=O)O)=C(SCCNC=N)C[C@H]12 [IMIPENEM ANHYDROUS]
MIC50 [1]: 0.25 µg/mL (≈ 0.835 µM)
MIC90 [1]: 2 µg/mL (≈ 6.68 µM)
Activity (Bacteroides caccae [2]): 0%
MIC50 (Bacteroides caccae [3]): 0.5 µg/mL (≈ 1.67 µM)
MIC90 (Bacteroides caccae [3]): 2 µg/mL (≈ 6.68 µM)
Activity [4]: 0%
MIC50 (Bacteroides fragilis [5]): 0.5 µg/mL (≈ 1.67 µM)
MIC90 (Bacteroides fragilis [5]): 1 µg/mL (≈ 3.34 µM)
Activity (Bacteroides fragilis [6]): 1%
MIC50 (Bacteroides ovatus [7]): 0.5 µg/mL (≈ 1.67 µM)
MIC90 (Bacteroides ovatus [7]): 2 µg/mL (≈ 6.68 µM)
Activity (Bacteroides ovatus [8]): 0%
MIC50 [9]: 1 µg/mL (≈ 3.34 µM)
MIC90 [9]: 2 µg/mL (≈ 6.68 µM)
Activity [10]: 0%
MIC50 (Bacteroides uniformis [11]): 1 µg/mL (≈ 3.34 µM)
MIC90 (Bacteroides uniformis [11]): 1 µg/mL (≈ 3.34 µM)
Activity (Bacteroides uniformis [12]): 0%
MIC50 (Phocaeicola vulgatus [13]): 1 µg/mL (≈ 3.34 µM)
MIC90 (Phocaeicola vulgatus [13]): 2 µg/mL (≈ 6.68 µM)
Activity (Phocaeicola vulgatus [14]): 0%
MIC50 (Bacteroides eggerthii [15]): 0.5 µg/mL (≈ 1.67 µM)
MIC90 (Bacteroides eggerthii [15]): 1 µg/mL (≈ 3.34 µM)
Activity (Bacteroides eggerthii [16]): 0%
MIC50 (Parabacteroides merdae [17]): 0.5 µg/mL (≈ 1.67 µM)
MIC90 (Parabacteroides merdae [17]): 1 µg/mL (≈ 3.34 µM)
Activity (Parabacteroides merdae [18]): 0%
MIC50 (Bacteroides nordii [19]): 0.5 µg/mL (≈ 1.67 µM)
MIC90 (Bacteroides nordii [19]): 1 µg/mL (≈ 3.34 µM)
Activity (Bacteroides nordii [20]): 0%
MIC (Clostridioides difficile): 2 µg/mL (≈ 6.68 µM)
MIC50 (Clostridium perfringens): 0.5 µg/mL (≈ 1.67 µM)
MIC90 (Clostridium perfringens): 0.5 µg/mL (≈ 1.67 µM)
MIC50 ([Clostridium] innocuum [21]): 2 µg/mL (≈ 6.68 µM)
MIC90 ([Clostridium] innocuum [21]): 2 µg/mL (≈ 6.68 µM)
Activity ([Clostridium] innocuum [22]): 16.7%
MIC50 [23]: 2 µg/mL (≈ 6.68 µM)
MIC90 [23]: 2 µg/mL (≈ 6.68 µM)
MIC50 (Clostridium subterminale): 2 µg/mL (≈ 6.68 µM)
MIC90 (Clostridium subterminale): 2 µg/mL (≈ 6.68 µM)
MIC50 (Clostridium tertium): 2 µg/mL (≈ 6.68 µM)
MIC90 (Clostridium tertium): 2 µg/mL (≈ 6.68 µM)
MIC50 (Finegoldia magna [24]): 0.25 µg/mL (≈ 0.835 µM)
MIC90 (Finegoldia magna [24]): 0.25 µg/mL (≈ 0.835 µM)
Activity (Finegoldia magna [25]): 0%
MIC50 [26]: 0.125 µg/mL (≈ 0.418 µM)
MIC90 [26]: 0.5 µg/mL (≈ 1.67 µM)
Activity [27]: 0%
MIC50 (Parvimonas micra): 0.125 µg/mL (≈ 0.418 µM)
MIC90 (Parvimonas micra): 0.5 µg/mL (≈ 1.67 µM)
MIC50 (Anaerococcus prevotii): 0.125 µg/mL (≈ 0.418 µM)
MIC90 (Anaerococcus prevotii): 0.5 µg/mL (≈ 1.67 µM)
MIC50 (Peptostreptococcus sp.): 0.125 µg/mL (≈ 0.418 µM)
MIC90 (Peptostreptococcus sp.): 0.5 µg/mL (≈ 1.67 µM)
MIC (Cutibacterium acnes [28]): 0.06 µg/mL (≈ 0.2 µM)
MIC50 (Cutibacterium acnes [28]): 0.06 µg/mL (≈ 0.2 µM)
MIC90 (Cutibacterium acnes [28]): 0.06 µg/mL (≈ 0.2 µM)
Activity (Cutibacterium acnes [29]): 0%
MIC (Propionibacterium [30]): 0.06 µg/mL (≈ 0.2 µM)
MIC50 (Propionibacterium [30]): 0.06 µg/mL (≈ 0.2 µM)
MIC90 (Propionibacterium [30]): 0.25 µg/mL (≈ 0.835 µM)
Activity (Propionibacterium [31]): 0%
